This is a sample that favours compounds with a hit; in the whole collection about 2.3% have one here.
TRPC6 inh: inhibitors of mouse TRPC6 channel. Q61143. HEK293-TRPC6, membrane potential dye, ACh-evoked depolarization; active compounds read low. B-score at 10 µM. 310,000 compounds, 1.1% hits. AID 2553;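 active means B-score under library mean minus 3 SD, initial fluorescence not abnormally high, positive integrated signal ratio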;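 further: B-score derived from integrated fluorescence ratio over the kinetic read; more negative B-score means stronger inhibition of depolarization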
Target sequence (Q61143 whole entry, looked up): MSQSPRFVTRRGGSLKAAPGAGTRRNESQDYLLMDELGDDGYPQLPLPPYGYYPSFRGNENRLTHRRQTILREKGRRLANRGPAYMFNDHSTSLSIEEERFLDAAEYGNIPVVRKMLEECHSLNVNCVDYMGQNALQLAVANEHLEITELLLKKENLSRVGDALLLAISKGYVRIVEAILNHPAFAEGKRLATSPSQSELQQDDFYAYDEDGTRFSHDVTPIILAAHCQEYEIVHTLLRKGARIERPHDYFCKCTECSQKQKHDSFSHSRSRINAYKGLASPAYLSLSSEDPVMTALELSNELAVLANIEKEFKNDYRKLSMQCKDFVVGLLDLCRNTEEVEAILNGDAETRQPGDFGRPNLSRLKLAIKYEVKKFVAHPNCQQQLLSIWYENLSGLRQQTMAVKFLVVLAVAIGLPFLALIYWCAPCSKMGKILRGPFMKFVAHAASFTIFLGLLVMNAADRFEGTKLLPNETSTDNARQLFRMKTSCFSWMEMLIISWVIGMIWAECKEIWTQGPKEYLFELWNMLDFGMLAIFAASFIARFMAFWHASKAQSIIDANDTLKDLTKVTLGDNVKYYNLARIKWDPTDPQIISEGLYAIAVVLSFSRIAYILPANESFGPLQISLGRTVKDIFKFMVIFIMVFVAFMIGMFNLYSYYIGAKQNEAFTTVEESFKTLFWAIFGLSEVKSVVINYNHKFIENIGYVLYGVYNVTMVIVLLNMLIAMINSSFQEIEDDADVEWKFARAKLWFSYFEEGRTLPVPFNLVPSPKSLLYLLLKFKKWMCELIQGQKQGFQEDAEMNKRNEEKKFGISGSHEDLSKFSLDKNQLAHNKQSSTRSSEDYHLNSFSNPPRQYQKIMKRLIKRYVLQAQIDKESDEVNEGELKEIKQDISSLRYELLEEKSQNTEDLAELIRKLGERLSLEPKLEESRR
TRPC4 PAM: TRPC4 (mouse) allosteric potentiation; Q9QUQ5; HEK293 TRPC4beta/mu-opioid, DAMGO EC20, Fluo-4 Ca2+ flux; active compounds read high; B-score at 10 µM; 310,000 compounds, 0.42% hits;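 active means B-score of calcium response area above 5 SD of library B-scores, with initial fluorescence ratio within 5 SD of library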;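 further: B-score of integrated fluorescence ratio over time as area under calcium response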
TRPC4 block: TRPC4 (mouse) channel inhibition | 300,000 compounds, 0.39% hits | B-score at 10 µM | HEK293 TRPC4beta/mu-opioid, DAMGO-evoked Fluo4 calcium flux; active compounds read low;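 active means B-score over 3 SD under the library average, no early fluorescence shift, positive overall ratio signal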
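Assay system – HEK293 line stably carrying TRPC4beta and mu-opioid receptor · Doses – single dose · Detection – Fluo4 calcium-dye fluorescence, kinetic read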
TRPC4 agonist: TRPC4 (mouse) channel activation; Q9QUQ5; HEK293 TRPC4beta/mu-opioid, Fluo4 calcium fluorescence; active compounds read high; B-score at 10 µM; 310,000 compounds, 0.49% hits; AID 2237;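 active means B-score above 5 SD of library B-scores, and initial fluorescence ratio not above library mean plus 5 SD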;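 further: positive B-score marks a calcium rise read as TRPC4 activation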
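Assay system: HEK293 stable line with TRPC4beta plus mu-opioid receptor; schedule: 45 min room-temperature Fluo4 loading, 110 s read; technique: kinetic Fluo4 calcium fluorescence; evaluation: integrated baseline-normalised fluorescence ratio, converted to per-well B score; controls: buffer (low) and maximal DAMGO (high)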
TRPC6 activator: mouse TRPC6 channel activation; B-score at 10 µM; 310,000 compounds, 0.13% hits; HEK293-TRPC6 membrane potential dye fluorescence; active compounds read high; AID 2550;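 active means B-score of the integrated fluorescence ratio above library mean plus 3 SD, and starting fluorescence ratio within library mean plus 5 SD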;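 further: higher score means more depolarization so channel activation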
TRPC4 sel inh 2: second selectivity test of TRPC6 inhibitors: effect on mouse TRPC4. AID 2776. 920 compounds, 42% hits. shares compounds with TRPC6 inh. HEK293 TRPC4/MOR, membrane potential dye fluorescence; channel activated by saturating DAMGO dose. inhibition, % at 10 µM;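 active means compounds whose fluorescence signal differed from control wells by over 3 SD, either direction, in both duplicate plates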
TRPC4 spec: selectivity of TRPC6 inhibitors: effect on mouse TRPC4 | shares compounds with TRPC6 inh | HEK293 TRPC4/mu-opioid, membrane potential fluorescence | activity change, negative = inhibition, % at 10 µM | 920 compounds, 61% hits;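 active means rise or fall in signal beyond 3 SD of buffer-only wells in both replicate plates, either sign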;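 further: integrated kinetic ratio of fluorescence range over baseline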
HEK293 MPD ctr 2-1: parental HEK293 nonspecific activity of TRPC6 inhibitors, second screen; parental HEK293 membrane potential dye fluorescence; maximal acetylcholine challenge after compound addition; shares compounds with TRPC6 inh; signal change vs control, % at 10 µM; 920 compounds, 31% hits;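 active means membrane potential signal moving either way by over 3 SD of the maximum-effect control, in both duplicate plates, meaning non-specific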
HEK293 MPD ctr-1: parental HEK293 nonspecific activity of TRPC6 inhibitors | shares compounds with TRPC6 inh | AID 2780 | parental HEK293 membrane potential dye fluorescence | 920 compounds, 60% hits | membrane potential signal change, % at 10 µM;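 active means membrane potential signal shifting up or down by more than 3 SD of buffer-only wells, on both duplicate plates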
HEK293 MPD ctr-2: parental HEK293 nonspecific activity of TRPC6 modulators; shares compounds with TRPC6 inh; membrane potential dye fluorescence; membrane potential signal change, % at 10 µM; 2,400 compounds, 51% hits; AID 488924;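 active means membrane potential signal moves up or down beyond 5 SD from buffer-only wells, on both duplicate plates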
HEK293 MPD ctr 2-2: parental HEK293 nonspecific activity of TRPC6 modulators, second screen | shares compounds with TRPC6 inh | membrane potential dye fluorescence; after compound, maximal acetylcholine stimulation | inhibition, % at 10 µM | 2,400 compounds, 14% hits | AID 488926;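 active means membrane potential signal drops by more than 5 SD from the mean control signal, in both duplicate plates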;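 further: plate controls were acetylcholine ECmax control wells for no effect and buffer only wells for full effect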
TRPC4 ctr mod: tests whether TRPC6 modulators also affect mouse TRPC4. percent change from control (negative = decrease, positive = increase), % at 10 µM. 2,400 compounds, 69% hits. HEK293 TRPC4/mu-opioid, membrane potential fluorescence. shares compounds with TRPC6 inh. AID 488927;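 active means membrane potential signal moved up or down beyond 5 SD of buffer control wells, in both duplicate plates, actives on both sides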;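 further: plate controls were assay buffer wells for no effect and DAMGO maximal-effect wells for full effect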
TRPC4 ctr inh 2: second selectivity test of TRPC6 modulators against mouse TRPC4; shares compounds with TRPC6 inh; HEK293 TRPC4/mu-opioid, membrane potential dye fluorescence; stimulated with maximal-effect DAMGO; inhibition, % at 10 µM; 2,400 compounds, 55% hits; AID 488928;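 active means drop in membrane potential signal beyond 5 SD of the control wells in both duplicate plates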;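 further: TRPC4 counter screen for TRPC6 hits run under conditions tuned for TRPC6 not TRPC4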
TRPC6 block conf: mouse TRPC6 inhibitor confirmation; shares compounds with TRPC6 inh; HEK293-TRPC6, membrane potential dye, ACh-evoked depolarization; inhibition, % at 10 µM; 3,300 compounds, 43% hits;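 active means fluorescence ratio falls more than 5 SD below the full-stimulation control mean, in both duplicate runs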;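 further: integrated fluorescence ratio of peak minus minimum over baseline after agonist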
TRPC6 act confirm: confirmation of mouse TRPC6 activators | activation, % at 10 µM | HEK293-TRPC6 membrane potential dye fluorescence, FDSS | shares compounds with TRPC6 inh | 2,800 compounds, 11% hits;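 active means ratio signal rise beyond 5 SD above unstimulated control wells' mean, seen in both duplicate runs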;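 further: plate controls were buffer EC0 wells for no effect and acetylcholine ECmax response for full effect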
Numbers without * were called inactive; i = inactive; · = no result shown; + = active, no number.

SMILES | TRPC6 inh | TRPC4 PAM | TRPC4 block | TRPC4 agonist | TRPC6 activator | HEK293 MPD ctr-2 | HEK293 MPD ctr 2-2 | TRPC4 ctr mod | TRPC4 ctr inh 2 | TRPC6 block conf | TRPC6 act confirm | others
CCN(CC)CC(=O)Nc1c2c(nc3ccccc13)N(C)CC2 | -7.5* | i | i | i | i | -213%* | i | -30%* | 54%* | 48%* | i
COCCNC(=O)CCC1CCN(Cc2cccc(Oc3ccccc3)c2)CC1 | i | i | i | i | i | · | · | · | · | · | ·
Cc1ccc(N(C(=O)CNC(=O)c2ccco2)C(C(=O)NC2CCCCC2)c2ccncc2)c(C)c1 (stereo not given) | i | i | i | i | i | · | · | · | · | · | ·
N#Cc1c(-c2cccs2)nc(SCC(=O)c2cccs2)[nH]c1=O | i | i | i | i | 12* | 114%* | i | 26%* | i | i | 40%*
COc1cccc(CC(NC(C)=O)C(=O)NC2CCN(C(=O)c3ccc(Cl)cc3)CC2)c1 (stereo not given) | i | i | i | i | i | · | · | · | · | · | ·
Cc1ccc(SCCNC(=S)Nc2ccc(C)c(C)c2)cc1 | -5.7* | i | i | i | i | + | + | -266%* | 77%* | i | i
COC(=O)CCC(=O)OC1(C)C(=O)C=C2C=C(C3CC3)N(CCc3c[nH]c4ccccc34)C=C2C1=O (stereo not given) | -7.2* | i | i | i | i | · | · | · | · | i | i | TRPC4 sel inh 2=i;TRPC4 spec=i;HEK293 MPD ctr 2-1=i;HEK293 MPD ctr-1=i
O=C(O)c1ccc(-c2ccc(/C=N/Nc3ccc([N+](=O)[O-])cc3)o2)cc1 | i | 19* | i | 121* | 43* | + | i | 310%* | i | i | 484%*
COc1cccc(CNC(=O)C2CCC(=O)N(CC3CCCCC3)C2)c1OC (stereo not given) | i | i | i | i | i | · | · | · | · | · | ·
O=C(NCCc1ccc(F)cc1)C1CCCO1 (stereo not given) | i | i | i | i | i | · | · | · | · | · | ·
CCOC(=O)c1c(CSc2ccccc2)n(C)c2ccc(O)c(CN3CCOCC3)c12 | -5.5* | i | i | i | i | i | i | i | 55%* | 36%* | i
NC(=O)c1nsc(C(=O)N(c2cccc(F)c2)C(C(=O)NC2CCCC2)c2ccco2)c1N (stereo not given) | i | i | i | i | i | · | · | · | · | · | ·
O=[N+]([O-])c1cccc(/C=N/NC2=NCCCCC2)c1 | -5.1* | i | i | i | i | -80%* | i | -15%* | 39%* | i | i
Cc1ccc(NC(=S)NCC(C)C)cc1 | -7.2* | i | i | i | i | · | · | · | · | i | i | TRPC4 sel inh 2=i;TRPC4 spec=i;HEK293 MPD ctr 2-1=i;HEK293 MPD ctr-1=i
Fc1ccc(NC(=S)NNc2ncc(C(F)(F)F)cc2Cl)c(F)c1 | -6.5* | i | i | i | i | 120%* | i | 20%* | i | 50%* | ·
CCOC(=O)C1(CCOc2ccccc2)CCN(Cc2ccc(O)cc2)CC1 | i | i | i | i | i | · | · | · | · | · | ·
Cc1c(CCOC(=O)C2C3CC4CC(C3)CC2C4)sc[n+]1CC(=O)c1ccc(Br)cc1 (stereo not given) | i | i | i | i | i | · | · | · | · | · | ·
O=C(COC(=O)c1ccc(CSc2ccc(Cl)cc2)cc1)Nc1ccccc1 | i | i | i | i | i | · | · | · | · | · | ·
COc1ccc(-c2nc3cccc(C)n3c2NCC2CCCO2)cc1O (stereo not given) | -6* | i | i | i | i | -232%* | i | -42%* | 46%* | 45%* | i
Cc1ccc2nc(-c3ccncc3)cc(-c3ccccc3)c2c1 | i | i | i | i | i | · | · | · | · | · | ·
Cc1cccc(OCC(O)Cn2c(N3CCCCC3)nc3c2c(=O)n(C)c(=O)n3C)c1 (stereo not given) | -6.1* | i | i | i | i | i | i | 8.0%* | i | 80%* | ·
COc1ccc(Nc2ccnc3ccccc23)cc1 | -8.5* | i | i | i | i | · | · | · | · | 54%* | i | TRPC4 sel inh 2=54%*;TRPC4 spec=-25%*;HEK293 MPD ctr 2-1=i;HEK293 MPD ctr-1=-284%*
CCN(CC)CCCOC(=O)C1(c2ccccc2)CCCC1 | -9.1* | i | i | i | i | · | · | · | · | 60%* | · | TRPC4 sel inh 2=i;TRPC4 spec=12%*;HEK293 MPD ctr 2-1=12%*;HEK293 MPD ctr-1=12%*
CCN1CCN(c2ccc(S(=O)(=O)N3CCCCC3)cc2NC(=O)c2ccc([N+](=O)[O-])o2)CC1 | -7.5* | i | i | i | i | -130%* | i | -30%* | 54%* | i | i
CCC(=O)N1CCCN(S(=O)(=O)c2ccc(C)cc2)C1c1ccc(OC)cc1 (stereo not given) | i | i | i | i | i | · | · | · | · | · | ·
CCCCOc1ccc(-c2nnc(-c3cc[n+](C)cc3)o2)cc1 | -8.2* | i | i | i | i | · | · | · | · | i | i | TRPC4 sel inh 2=i;TRPC4 spec=-11%*;HEK293 MPD ctr 2-1=-69%*;HEK293 MPD ctr-1=-200%*
NCc1cc2c3c(c1)CCCN3CCC2 | -5.7* | i | i | i | i | i | i | i | i | i | i
CN(C)C(CNC(=O)CCNC(=O)c1ccc(Cl)cc1)c1ccco1 (stereo not given) | i | i | i | i | i | · | · | · | · | · | ·

From PubChem
